From paper PMC12429009 (The FASEB Journal, 2025)
Changes are numbered by the printed parent chain. Names and notes keep the numbering of the source. “Also recorded” adds a separate entry of the source.

T1: 14-3-3ζ WT (human), P63104
T1 chain: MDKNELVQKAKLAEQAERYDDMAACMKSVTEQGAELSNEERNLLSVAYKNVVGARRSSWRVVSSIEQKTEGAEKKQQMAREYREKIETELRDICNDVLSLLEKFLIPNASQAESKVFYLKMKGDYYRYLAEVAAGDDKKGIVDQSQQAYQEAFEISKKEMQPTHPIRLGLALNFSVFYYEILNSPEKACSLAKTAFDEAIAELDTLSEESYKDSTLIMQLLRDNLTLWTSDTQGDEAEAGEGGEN

B1: 14-3-3ζ WT, P63104 1-245 (natural protein)
chain: T1 chain
B2: E131AN173V: 14‐3‐3ζ double mutant (protein)
chain: T1 chain with E131A, N173V
modifications: left off: His6, end not stated, cleaved
B3: N173V (protein)
chain: T1 chain with N173V
modifications: left off: His6, end not stated, cleaved
B4: E180AN173V: 14‐3‐3ζ double mutant (protein)
chain: T1 chain with N173V, E180A
modifications: left off: His6, end not stated, cleaved
B5: E131AE180A: 14‐3‐3ζ double mutant (protein, UniProt P63104 1-245, looked up, variant E131A E180A)
14-3-3 protein zeta/delta: T1 chain with E131A, E180A
B6: R55A: 14‐3‐3ζ dimer interface mutant (protein)
chain: T1 chain with R55A
modifications: left off: His6, end not stated, cleaved
B7: Y82A: 14‐3‐3ζ mutant, monomer, ATPase null mutant (protein)
chain: T1 chain with Y82A
modifications: left off: His6, end not stated, cleaved
B8: E131A (protein)
chain: T1 chain with E131A
modifications: left off: His6, end not stated, cleaved
B9: D124A (protein)
chain: T1 chain with D124A
modifications: left off: His6, end not stated, cleaved
B10: Y82AN173V: 14‐3‐3ζ double mutant, monomer (protein)
chain: T1 chain with Y82A, N173V
modifications: left off: His6, end not stated, cleaved
B11: 14-3-3ζ N173V (natural protein, human, UniProt P63104 1-245, looked up)
chain: T1 chain with N173V
B12: 14-3-3ζ E131A (natural protein, human, UniProt P63104 1-245, looked up)
chain: T1 chain with E131A
B13: 14-3-3ζ E131AN173V (natural protein, human, UniProt P63104 1-245, looked up)
chain: T1 chain with E131A, N173V
B14: 14-3-3ζ D124A (natural protein, human, UniProt P63104 1-245, looked up)
chain: T1 chain with D124A
B15: E180A: 14‐3‐3ζ amphipathic pocket mutant (protein)
chain: T1 chain with E180A
modifications: left off: His6, end not stated, cleaved
B16: 14-3-3ζ E180AN173V (natural protein, human, UniProt P63104 1-245, looked up)
chain: T1 chain with N173V, E180A
B17: F117AN173V (protein)
chain: T1 chain with F117A, N173V
modifications: left off: His6, end not stated, cleaved
B18: 14-3-3ζ F117AN173V (natural protein, human, UniProt P63104 1-245, looked up)
chain: T1 chain with F117A, N173V
B19: 14-3-3ζ R55A (natural protein, human, UniProt P63104 1-245, looked up)
chain: T1 chain with R55A
B20: 14-3-3ζ E180A (natural protein, human, UniProt P63104 1-245, looked up)
chain: T1 chain with E180A

Key:
14‐3‐3 [1] = settings: cited from earlier work
[2] = Oligomeric status by native PAGE; type: physicochemical; settings: 15 μg protein, 10% native gel (legend: 12%), Coomassie blue
Outline: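 Purified untagged 14‐3‐3ζ WT and mutant apoproteins (E. coli‐expressed, Ni‐NTA plus size exclusion, TEV‐cleaved), buffer‐exchanged into 50 mM Na‐HEPES pH 8.0, 150 mM NaCl, 10% glycerol, then run under nondenaturing conditions. Migration read as monomer or dimer.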

[3] = Gel filtration, Hiload 16/600 Superdex 200; type: physicochemical
Outline: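 After His‐tag removal with TEV protease, untagged 14‐3‐3ζ WT or mutant protein from E. coli BL21 DE3 was run on the Superdex 200 column in 50 mM Tris/Cl pH 8.0, 400 mM NaCl, 10% glycerol. Peak fractions collected and elution profile recorded.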

[4] = biological target: T1, 14-3-3ζ WT (human), P63104; assay: native gel or EMSA; settings: remark: other sources report otherwise
[5] = test system: 14‐3‐3ζ WT and mutant proteins; assay: ATPase activity; type: biochemical, human; settings: 10 μM protein, 1 mM ATP, 37°C, 2 h; three independent experiments
[6] = test system: FAM‐labeled peptides (mode2 phosphopeptide); assay: Peptide binding ability of 14‐3‐3ζ mutant proteins by fluorescence polarization; settings: FP; FAM‐labeled peptide 62.5 nM, protein 8 to 0.0625 μM, 25°C, 30 min
Outline: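 Untagged 14‑3‑3ζ mutants (E. coli BL21 DE3; Ni‑NTA, SEC, TEV cleavage) in 50 mM Na‑HEPES pH 8.0, 150 mM NaCl, 10% glycerol. Protein titrated 8 to 0.0625 μM against constant 62.5 nM N‑terminal FAM‑labeled phosphopeptide. Incubated 30 min at 25°C in the dark before anisotropy reading; K_D fitted.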

[7] = Thermal stability by nano‐DSF; type: physicochemical
14‐3‐3 [8] = settings: ref 16 (Ramteke et al.); cited from earlier work
native gel or EMSA = biological target: the molecule itself; assay: native gel or EMSA

| Molecule | migration on native PAGE / oligomeric state [2] | ATPase activity (in words, compared with WT) [5] | stoichiometry N (native gel or EMSA) | also measured |
| --- | --- | --- | --- | --- |
| Nc1ncnc2c1ncn2[C@@H]1O[C@H](COP(=O)(O)O)[C@@H](O)[C@H]1O [AMP] |  |  |  | binding to 14‐3‐3 alone (14‐3‐3 [1]): Neither AMP nor the nonphospho ChREBP peptide alone can bind strongly to the 14‐3‐3; effect of AMP on 14‐3‐3‐ChREBP peptide complex (14‐3‐3 [1]): stabilizes 14‐3‐3‐ChREBP peptide‐complex |
| 14‐3‐3ζ WT: wild-type 14‐3‐3ζ protein expressed in E. coli | migrated as dimers |  |  | gel filtration elution volume [3]: 68 mL |
| B1 |  |  |  | stoichiometry N [4]: 2 |
| B2 | migrated as dimers |  |  |  |
| B3 | migrated as dimers | had increased ATPase activity and has more affinity for ATP; also recorded: enhanced ATPase activity |  | peptide binding of 14‐3‐3ζ mutant protein (in words) [6]: defective in peptide binding assays; also recorded: binds less well to the phosphopeptide ligands; thermal stability (in words) [7]: more stable than the D124A |
| B4 | migrated as dimers |  |  | thermal stability (in words) [7]: most unstable and prone to aggregation |
| B5 |  | decreased dramatically |  |  |
| B6 | migrated as dimers |  |  | peptide binding of 14‐3‐3ζ mutant protein (in words) [6]: bind all peptides with the same affinity as the WT; ATPase activity (earlier study) (14‐3‐3 [8]): reduction in ATP binding and hydrolysis; also recorded: ATPase defective mutant; also recorded: decrease in the ATPase activity |
| B7 | could be monomeric in nature | near background luminescence readings‐ it is practically an ATPase null mutant |  | peptide binding of 14‐3‐3ζ mutant protein (in words) [6]: bound the peptide with comparable affinity to the WT; also recorded: bind all peptides with the same affinity as the WT; gel filtration elution volume [3]: 74 mL |
| B8 | migrated as dimers | made no difference to the ATPase activity |  |  |
| B9 | migrated as dimers | higher than that of the WT protein; also recorded: enhanced ATPase activity |  | peptide binding of 14‐3‐3ζ mutant protein (in words) [6]: defective in peptide binding; ATPase activity (earlier study) (14‐3‐3 [8]): increase in ATPase activity |
| B10 | could be monomeric in nature | some ATPase activity (less than the WT) |  | ATPase activity as percentage of the N173V mutant [5]: 20%; reduction in ATPase activity compared with N173V [5]: 80% |
| B11 |  |  | 2 |  |
| B12 |  |  | 2 |  |
| B13 |  |  | 2 |  |
| B14 |  |  | 2 |  |
| B15 | migrated as dimers | made no difference to the ATPase activity |  |  |
| B16 |  |  | 2 |  |
| B17 | migrated as dimers |  |  |  |
| B18 |  |  | 2 |  |
| B19 |  |  | 2 |  |
| B20 |  |  | 2 |  |
